# Columns and labels:
# HUVEC [1] = test: Growth inhibitory activity against human umbilical vein endothelial cells (HUVEC) proliferation using MTT colorimetric method; assay type: functional, cell-based
# Procedure, shortened: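 HUVEC seeded at 10,000 cells/well in growth-factor-containing EGM-2 and left 4 h to adhere. Compounds diluted in medium were added, followed by 72 h incubation at 37 in humidified 5% CO2. Viability was read by MTT colorimetric assay. IC50 came from nonlinear regression.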
# HUVEC [2] = test: Percentage inhibition against growth factor induced tube formation by human umbilical vein endothelial cells (HUVEC) at 10 ug/mL concentration; assay type: functional
# Procedure, shortened: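 HUVEC plated at 5000 cells/well on solidified Matrigel and incubated 16 h at 37 in humidified 5% CO2, with compound at 10 μg/mL, in triplicate. Cells were then stained with toluidine blue in 4% paraformaldehyde and photographed. A blinded observer counted tube branches per well. Inhibition was expressed relative to untreated control.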
Compound,IC50 (HUVEC [1]),inhibition at 10 µg/mL (HUVEC [2])
CC1(C)CCC[C@]2(C)[C@H]3CC(=O)O[C@]3(C)CC[C@@H]12,> 50 µg/mL,–
C=C1[C@H](O[Si](C)(C)C(C)(C)C)C[C@H]2C(C)(C)CCC[C@]2(C)[C@H]1/C=C/c1ccoc1,> 50 µg/mL,5%
C=C1[C@@H](O[Si](C)(C)C(C)(C)C)C[C@H]2C(C)(C)CCC[C@]2(C)[C@H]1C[C@@H](O)c1ccoc1,3.76 µg/mL,10%
C=C1[C@@H](O)C[C@H]2C(C)(C)CCC[C@]2(C)[C@H]1C[C@@H](O)c1ccoc1,15 µg/mL,0%
C=C1[C@@H](O)C[C@H]2C(C)(C)CCC[C@]2(C)[C@H]1C[C@H](O)c1ccoc1,29.7 µg/mL,10%
C=C1[C@@H](O[Si](C)(C)C(C)(C)C)C[C@H]2C(C)(C)CCC[C@]2(C)[C@H]1/C=C/c1ccoc1,> 50 µg/mL,22%
C=C1[C@@H](O[Si](C)(C)C(C)(C)C)C[C@H]2C(C)(C)CCC[C@]2(C)[C@H]1C[C@H](O)c1ccoc1,7.71 µg/mL,20%
C=C1[C@H](O)C[C@H]2C(C)(C)CCC[C@]2(C)[C@H]1/C=C/c1ccoc1,3.12 µg/mL,90%
C=C1[C@@H](O)C[C@H]2C(C)(C)CCC[C@]2(C)[C@H]1/C=C/c1ccoc1 [CORONARIN A],4.22 µg/mL,55%
C=C[C@](C)(O)CC[C@@H]1[C@@]2(C)CCCC(C)(C)[C@@H]2CC[C@@]1(C)O [SCLAREOL],> 50 µg/mL,–
